Active and inactive are the calls of the source. The calls are words filed in the database; no cut-off is given here.
Assays:
[1] = target: Sigma non-opioid intracellular receptor 1 (Cavia porcellus, UniProt Q60492); assay: Displacement of [3H]-(+)-pentazocine from guinea pig brain sigma1 receptor by scintillation counting analysis
[2] = Displacement of [3H]DTG from rat liver sigma2 receptor by scintillation counting analysis in presence of pentazocine
[3] = Inhibition of P-glycoprotein (unknown origin) expressed in MDCK cells assessed as reduction of calcein-AM transport after 30 mins by fluorescence assay; assay type: cell-based, Homo sapiens
Procedure, shortened: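 Confluent MDCK-MDR1 monolayers (50,000 cells/well, overnight) preincubated with compound (0.1–100 µM in medium) 30 min at 37 °C, then Calcein-AM added (2.5 µM final) for 30 min. Washed three times with ice-cold PBS; calcein fluorescence read at ex 485/em 535 nm versus untreated basal. EC50 from fit of % fluorescence increase versus log dose.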

MDCK = assay: Inhibition of P-glycoprotein (unknown origin) expressed in MDCK cells assessed as ATP depletion at 100 uM by bioluminescence ATP assay; assay type: cell-based; conditions: Homo sapiens
Procedure, shortened: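 MDCK-MDR1 cells (human MDR1-transfected) plated, incubated overnight at 37 °C, 5% CO2, then exposed to test compound in complete medium for 2 h at 37 °C. Cells lysed; ATP measured by firefly luciferase/D-luciferin luminescence after 10 min dark adaptation. Percentage ATP depletion reported at 100 μM.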

[4] = Displacement of [3H]DTG from rat liver sigma2 receptor at 10^-11 M by scintillation counting analysis in presence of pentazocine
[5] = target: Sigma non-opioid intracellular receptor 1 (Cavia porcellus) (UniProt Q60492); assay: Displacement of [3H]-(+)-pentazocine from guinea pig brain sigma1 receptor at […] by scintillation counting analysis
Sigma non-opioid intracellular receptor 1 (Cavia porcellus), sequence (Q60492 whole entry): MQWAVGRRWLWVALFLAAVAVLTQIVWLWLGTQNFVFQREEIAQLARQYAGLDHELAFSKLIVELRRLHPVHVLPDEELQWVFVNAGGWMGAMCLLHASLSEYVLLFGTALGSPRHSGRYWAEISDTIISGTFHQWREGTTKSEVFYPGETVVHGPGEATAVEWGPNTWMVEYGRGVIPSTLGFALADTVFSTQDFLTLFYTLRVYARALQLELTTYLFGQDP

Sigma non-opioid intracellular receptor 1, sequence (Q60492 whole entry): as above

| SMILES | Ki [1] [nM] | Ki [2] [nM] | EC50 [3] [nM] | inhibition (MDCK) | inhibition [4] [%] | inhibition [5] [%] |
| --- | --- | --- | --- | --- | --- | --- |
| COc1cccc2c1CCCC2CCC(=O)N1CCC(C2CCCCC2)CC1 (stereo unspecified) | > 5000 | > 10000 | 30900 | – | – | – |
| COc1cc2c(cc1OC)CN(CC(=O)NCc1cn(-c3ccc(F)cc3)c3ccccc13)CC2 | > 5000 | 1620 | 920 | – | – | – |
| COc1cc2c(cc1OC)CN(CCCCn1c3ccccc3c3ccccc31)CC2 | 2190 | 0.04 | 420 | Active | – | – |
| COc1cccc2c1CCCC2CCC(=O)N1CCC(c2ccc(F)cc2)CC1 (stereo unspecified) | 2930 | 6520 | 26000 | – | – | – |
| COc1cc2c(cc1OC)C(=O)N(CCCCc1cn(-c3ccc(F)cc3)c3ccccc13)CC2 | > 5000 | > 10000 | 2340 | inactive | – | – |
| COc1cc2c(cc1OC)CN(CCCC1CCCc3c(OC)cccc31)CC2 (stereo unspecified) | – | – | 1150 | Active | 96 | – |
| COc1cccc2c1CCCC2CCC(=O)N1CCC2(CC1)OCc1ccccc12 (stereo unspecified) | 260 | 3210 | 5420 | – | – | – |
| COc1cc2c(cc1OC)CN(C(=O)CCCc1cn(-c3ccc(F)cc3)c3ccccc13)CC2 | > 5000 | > 10000 | 2250 | Active | – | – |
| COc1cc2c(cc1OC)CN(CC(=O)NC1CCCc3c(OC)cccc31)CC2 (racemic) | > 5000 | 1800 | 10000 | – | – | – |
| COc1cc2c(cc1OC)CN(CCCCc1cn(-c3ccc(F)cc3)c3ccccc13)CC2 | 1390 | 5.34 | 210 | inactive | – | – |
| COc1cccc2c1CCCC2CCCN1CCC(C2CCCCC2)CC1 (stereo unspecified) | – | 18.8 | 1920 | – | – | – |
| COc1cccc2c1CCCC2CCCN1CCC2(CC1)OCc1ccccc12 (stereo unspecified) | – | 40.6 | 2680 | – | – | 76 |
| COc1cc2c(cc1OC)CN(CC(=O)N[C@@H]1CCCc3c(OC)cccc31)CC2 | > 5000 | 1950 | 9600 | – | – | – |
| COc1cc2c(cc1OC)CN(CCCC(=O)n1c3ccccc3c3ccccc31)CC2 | > 5000 | > 10000 | 820 | Active | – | – |
| COc1cc2c(cc1OC)CN(C(=O)CCC1CCCc3c(OC)cccc31)CC2 (stereo unspecified) | > 5000 | > 10000 | 2900 | Active | – | – |
| COc1cc2c(cc1OC)CN(CC(=O)N[C@H]1CCCc3c(OC)cccc31)CC2 | > 5000 | 1760 | 10000 | – | – | – |
| COc1cc2c(cc1OC)CN(CC/C=C1\CCCc3c(OC)cccc31)CC2 | – | – | 820 | – | – | – |
| COc1cc2c(cc1OC)C(=O)N(CCCCn1c3ccccc3c3ccccc31)CC2 | > 5000 | > 10000 | 1910 | 30% | – | – |
| COc1cccc2c1CCCC2CCCN1CCC(c2ccc(F)cc2)CC1 (stereo unspecified) | – | 22.6 | 1980 | – | – | 80 |
